Only a selection was taken, and hits are over-represented in it overall.
Ecoli tolC: blocks growth of E. coli BW25113 tolC mutant; AID 573; 65,000 compounds, 2.2% hits; growth inhibition, % at 10 µM (by protocol); OD615;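 active = growth inhibition at or above a cutoff equal to the mean over every tested compound plus 3 SD, cut at about 60% in these data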;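 also: growth measured after 20 h incubation at 37 °C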
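Test system: E. coli BW25113 ΔtolC::kan bacteria | Medium: Kanamycin-containing LB broth (50 µg/mL) | Dosing: One dose of 10 µM final | Times: 20 h incubation with compound, 37 °C | Detection: Optical density read at 615 nm | Read-out basis: Percent growth inhibition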
E coli WT exp: blocks growth of wild type E. coli BW25113; growth inhibition, % at 100 µM; OD600 absorbance; 98,000 compounds, 0.15% hits;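 active = growth inhibition above about 50% at one test dose, limit read from the data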;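 also: growth measured after 20 h incubation at 37 °C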
MMP13 inh: MMP13 (human) collagenase inhibition; P45452; MMP-13 fTHP FRET cleavage, Mca fluorescence; inhibition, % at 4 µM; 65,000 compounds, 0.07% hits; AID 570;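 active = inhibition above the mean of compound-free control plate wells plus 3 SD, cut at about 14% in these data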
E coli RNAP: inhibitors of Escherichia coli RNA polymerase | AID 559 | inhibition, %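 (tested at 10 µM)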 | 62,000 compounds, 0.2% hits | P0A8V2 | E. coli RNA polymerase, fluorescence transcription assay; in the data active = inhibition above about 20%
AP complement: alternative pathway complement inhibition, orthogonal assay. 62,000 compounds, 0.08% hits. AID 1235. inhibition, % at 5 µM. Human serum alternative complement pathway, LPS-coated ELISA, C3 deposition; tested in compound mixtures;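 active = inhibition above 30% in each of the two pooled mixtures holding the compound, so the lower value exceeds 30%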
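Test system: human serum alternative complement pathway, C3 deposition on LPS-coated wells; also added: Plate-bound LPS; doses: 5 µM per compound in ten-compound mixtures; schedule: 1 h at 37 °C; detection: Anti-C3 ELISA, OD 450 nm; evaluation: percent inhibition of C3 deposition onto LPS; repeats: two pool placements per compound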
BAP1 inh: human BAP1 deubiquitinase inhibition | Q92560 | recombinant BAP1, Ub-AMC hydrolysis fluorescence kinetic; stronger effect = lower value | calls only at 20 µM | 72,000 compounds, 0.48% hits | AID 436;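 active = activity remaining at or below 50% of control, provided the compound also passes the data quality filters; inactive = the rest, including low values that fail the filters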
Target sequence (Q92560 whole entry, looked up): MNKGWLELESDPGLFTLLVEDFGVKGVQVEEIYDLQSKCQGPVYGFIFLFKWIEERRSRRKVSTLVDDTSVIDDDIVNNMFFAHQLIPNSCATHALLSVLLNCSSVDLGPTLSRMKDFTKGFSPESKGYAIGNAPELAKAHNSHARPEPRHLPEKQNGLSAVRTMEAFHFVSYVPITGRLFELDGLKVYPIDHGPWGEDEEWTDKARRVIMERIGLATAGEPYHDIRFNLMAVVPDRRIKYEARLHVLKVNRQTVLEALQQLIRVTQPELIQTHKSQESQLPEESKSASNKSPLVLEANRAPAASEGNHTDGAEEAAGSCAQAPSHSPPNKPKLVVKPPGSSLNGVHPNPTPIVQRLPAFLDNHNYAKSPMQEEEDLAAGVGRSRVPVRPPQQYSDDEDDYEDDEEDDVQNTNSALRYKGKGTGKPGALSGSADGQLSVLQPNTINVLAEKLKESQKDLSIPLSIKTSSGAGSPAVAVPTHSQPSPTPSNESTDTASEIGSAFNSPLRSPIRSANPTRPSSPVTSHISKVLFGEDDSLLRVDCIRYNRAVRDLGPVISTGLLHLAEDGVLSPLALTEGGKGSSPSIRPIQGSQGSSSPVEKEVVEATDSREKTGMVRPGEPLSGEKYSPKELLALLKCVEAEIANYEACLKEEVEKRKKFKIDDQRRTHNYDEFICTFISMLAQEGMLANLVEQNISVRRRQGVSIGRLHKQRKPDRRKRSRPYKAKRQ
Large screens that a line does not name were inactive.

O=C1CCCc2nc(N3CCN(c4ccccc4)CC3)ncc21	none
O=C(Nc1nc(-c2ccccc2)ns1)c1cccs1	Ecoli tolC 64
CC(OC(=O)c1ccccc1NCc1ccco1)C(=O)Nc1ncc(Cl)cc1Cl (centres undefined)	Ecoli tolC 61 (no result: BAP1 inh)
O=C(Nc1nc(-c2ccc(Cl)s2)cs1)c1cccs1	none
O=c1c2c(nc3cc(-c4cccc(Cl)c4)[nH]n13)CCC2	none (no result: Ecoli tolC, MMP13 inh, E coli RNAP, AP complement, BAP1 inh)
CCC(Oc1ccccc1)C(=O)Nc1nnc(C(F)(F)F)s1 (centres undefined)	Ecoli tolC 87
Nc1cccc(N)c1NC(=O)c1ccccc1	none (no result: Ecoli tolC, E coli WT exp, MMP13 inh, E coli RNAP, AP complement)
CC(NC(=O)Nc1nnc(C(F)(F)F)s1)(C(F)(F)F)C(F)(F)F	E coli WT exp 71 (no result: E coli RNAP, AP complement)
Cc1cccnc1Nc1nc(-c2ccccn2)cs1	none (no result: Ecoli tolC, MMP13 inh, E coli RNAP, AP complement, BAP1 inh)
C=CCSc1nc2c(c(=N)n1CC=C)C1CCCC1S2 (centres undefined)	Ecoli tolC 96
COc1cc(-c2nnc(SCc3c(F)cccc3Cl)o2)cc(OC)c1OC	none
COc1ccc2nc(C(=O)O)sc2c1	none (no result: Ecoli tolC, E coli WT exp, MMP13 inh, E coli RNAP, AP complement)
CN1C(=O)/C(=C2/C=Cc3ccccc3N2CCCS(=O)(=O)O)SC1=S	MMP13 inh 18
Cc1cccc2[nH]c(-c3ccc(N)cc3)nc12	none (no result: Ecoli tolC, E coli WT exp, MMP13 inh, E coli RNAP, AP complement)
c1ccc(Nc2nc(-c3cccs3)cs2)nc1	Ecoli tolC 100
Cc1cc(=O)[nH]c(SCC(=O)C23CC4CC(CC(C4)C2)C3)c1C#N	Ecoli tolC 70
CC(C)(C)c1cc(C(C)(C)C)c2nc(-c3ccccc3O)oc2c1O	none (no result: Ecoli tolC, E coli WT exp, MMP13 inh, E coli RNAP, AP complement)
O=C(Nc1nc(-c2ccccc2)cs1)c1cccs1	Ecoli tolC 98
O=C(O)CCC(NS(=O)(=O)c1ccc(-c2ccccc2)cc1)C(=O)O (centres undefined)	MMP13 inh 50 (not shown: BAP1 inh)
CCCCN(C)Cc1c(O)ccc2c(=O)c(Oc3ccccc3Br)c(C(F)(F)F)oc12	none (no result: Ecoli tolC, E coli WT exp, MMP13 inh, E coli RNAP, AP complement)
CC(=O)NCc1nc2ccccc2[nH]1	none (no result: Ecoli tolC, E coli WT exp, MMP13 inh, E coli RNAP, AP complement)
C=CCn1c(SCC(=O)NC2CCCCC2)nnc1C1CCCCC1	none (no result: Ecoli tolC, MMP13 inh, E coli RNAP, AP complement, BAP1 inh)
COc1cc(-c2nnc(SCc3ccccc3Cl)o2)cc(OC)c1OC	Ecoli tolC 77
Cc1cccc(Nc2nc(-c3ccccn3)cs2)n1	Ecoli tolC 98
CCCN1/C(=C2/SC(=S)N(CC)C2=O)C=Cc2ccccc21	none (no result: Ecoli tolC, MMP13 inh, E coli RNAP, AP complement, BAP1 inh)
COc1ccc(C2c3sc(=O)[nH]c3SC3C4CCC(C4)C23)cc1 (centres undefined)	Ecoli tolC 100 (not shown: BAP1 inh)
C/C(=N/n1cnnc1)c1cccnc1	E coli RNAP 27 (no result: AP complement)
C[C@H](Cc1ccc(O)c(O)c1)[C@@H](C)Cc1ccc(O)c(O)c1	none (no result: Ecoli tolC, E coli WT exp, MMP13 inh, E coli RNAP, AP complement)
O=C(COc1ccc(Br)cc1)Nc1ccc(-c2nnc(-c3ccco3)o2)cc1	none (not shown: BAP1 inh)
COc1ccc2[nH]c(=O)c(CNC3CCCCC3)cc2c1	none (not shown: BAP1 inh)
COC(=O)c1cccc(NC(=O)Cn2cnc3c2c(=O)n(C)c(=O)n3C)c1	MMP13 inh 15 (no result: E coli WT exp)
C=CCN1C(=O)/C(=C2/Sc3ccccc3N2CCCS(=O)(=O)O)SC1=S	MMP13 inh 16
CCCC(NS(=O)(=O)c1ccc(C)cc1)C(=O)O (centres undefined)	none (no result: Ecoli tolC, MMP13 inh, E coli RNAP, AP complement, BAP1 inh)
COc1ccc(-c2cnc(N)n2CC2CCCO2)cc1 (centres undefined)	Ecoli tolC 64
CCC(O)(CC)C12CC3CC(CC(C3)C1)C2	none (no result: Ecoli tolC, E coli WT exp, MMP13 inh, E coli RNAP, AP complement)
Cc1cccc2cc(CN(Cc3ccco3)C(=O)NC3CCCCC3)c(=O)[nH]c12	Ecoli tolC 64
O=C(NCc1nc(-c2ccccc2)no1)c1cccs1	none
CC(C)CC(C(=O)Nc1ccccc1C(F)(F)F)N1C(=O)c2ccccc2C1=O (centres undefined)	none (no result: Ecoli tolC, E coli WT exp, MMP13 inh, E coli RNAP, AP complement)
O=C1CCCc2nc3nc4ccccc4n3cc21	Ecoli tolC 93
COc1ccc(C2C(C(C)=O)=C(C)N=c3s/c(=C\c4cc(C)n(C)c4C)c(=O)n32)c(OC)c1 (centres undefined)	MMP13 inh 18 (no result: E coli RNAP)
CCC(Oc1ccccc1)C(=O)Nc1ccc(-c2nnc(-c3ccco3)o2)cc1 (centres undefined)	Ecoli tolC 66 (not shown: BAP1 inh)
Cc1cc(Cl)ccc1OCC(=O)Nc1ccccc1N1CCOCC1	Ecoli tolC 86
O=C(O)c1cccc(NS(=O)(=O)c2cccc(S(=O)(=O)c3ccc(Cl)cc3)c2)c1	none (no result: Ecoli tolC, E coli WT exp, MMP13 inh, E coli RNAP, AP complement)
CC(Cc1ccc(O)c(O)c1)C(C)Cc1ccc(O)c(O)c1 (centres undefined)	E coli RNAP 51 (not shown: E coli WT exp, BAP1 inh)
CC(OC(=O)c1nsc(Cl)c1Cl)C(=O)NCc1ccco1 (centres undefined)	none
COc1ccc2[nH]c(=O)c(CN(C(=O)NC3CCCCC3)C3CCCCC3)cc2c1	Ecoli tolC 72 (not shown: BAP1 inh)
COc1ccc(CN(Cc2cc3cc4c(cc3[nH]c2=O)OCO4)C(=O)NC2CCCCC2)cc1	Ecoli tolC 72
O=c1c2c(nc3c(-c4ccc(Cl)cc4)c[nH]n13)CCCC2	Ecoli tolC 100
CCC(Oc1ccccc1)C(=O)Nc1nnc(C)s1 (centres undefined)	none
O=c1c2c(nc3c(-c4cccc5ccccc45)c[nH]n13)CCC2	Ecoli tolC 65
Cc1ccc(-c2ccc(CCC(=O)O)n2CC2CCCO2)cc1 (centres undefined)	none (no result: Ecoli tolC, MMP13 inh, E coli RNAP, AP complement, BAP1 inh)
COc1cc(-c2nc(Cc3ccccc3Cl)no2)cc(OC)c1OC	Ecoli tolC 67
